Test results taken from ChEMBL document CHEMBL1121860, “Characterization of alpha-adrenoceptor populations. Quantitative relationships between cardiovascular effects initiated at central and peripheral alpha-adrenoceptors” (J Med Chem, 1981).

Columns and labels:
[1] = target: T1, Adrenergic receptor alpha (Rattus norvegicus) (UniProt P15823+P23944+P43140+P22086+P19328+P22909); test: Peripheral hypertensive activity in pithed normotensive rats.; assay type: functional
Outline: (§1)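 Normotensive rats under hexobarbitone sodium 150 mg/kg ip, pithed via orbit, ventilated, ~37 °C, heparinized; after 20 min equilibration, single iv jugular doses in random order, 3-4 per rat with recovery between; carotid MAP rise (mmHg). pC60 = log reciprocal dose (μmol/kg) raising MAP by 60 mmHg, from log dose-response curves; points mean of 5-6 experiments.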

[2] = Partition coefficient (logD7.4); assay type: physicochemical; settings: octanol/water, pH 7.4
Outline: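 Octanol against 0.1 M phosphate buffer at pH 7.4 and 37 °C. Drug at about 10^-4 M in octanol-saturated buffer was shaken for 1 h with buffer-saturated octanol, then left standing 6 h. Buffer-phase drug was measured by UV at λmax before and after partitioning, with GLC or potentiometric titration used for some compounds. Apparent P' is the mean of six partition experiments.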

[3] = target: T1, Adrenergic receptor alpha (Rattus norvegicus); test: Central hypotensive activity in anesthetized normotensive rats.; assay type: functional
Outline: (§2)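 Male normotensive Wistar rats (190-220 g), pentobarbitone sodium 75 mg/kg ip, ventilated, ~37 °C; iv jugular dosing, one single dose per rat, randomized; carotid arterial pressure after ≥20 min equilibration with heparin; rats with MAP <100 or >150 mmHg excluded. Maximal MAP fall as % of preinjection; pC25 = log reciprocal dose (μmol/kg) for 25% fall, from log dose-response curves; points mean of 5-6 experiments.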

[4] = target: T1, Adrenergic receptor alpha (Rattus norvegicus); test: Tested for peripheral hypertensive activity in pithed normotensive rats at alpha adrenoceptor expressed as increase in mean arterial pressure by 60 mmHg; outline: as §1
[5] = target: T1, Adrenergic receptor alpha (Rattus norvegicus); test: Tested for central hypotensive activity in anesthetized normotensive rats at alpha adrenoceptor expressed as 25% decrease in mean arterial pressure; outline: as §2

Row | Structure (SMILES) | pC60 [1] | logD [2] | pC25 [3] | pC60 [4] | pC25 [5]
1 | Clc1cccc(Cl)c1/C=N/NC1=NCCN1 | 0.23 | 2.12 | 0.63 |  | 
2 | Cc1cccc(C)c1N=C1NCCCS1 [XYLAZINE] |  | 1.34 |  |  | 
3 | c1ccc2c(c1)CCCC2C1=NCCN1 (stereo not given) [TETRAHYDROZOLINE] | 0.9 | -0.9 | -0.16 |  | 
4 | Cc1cccc(C)c1NC1=NCCCS1 | -0.02 |  | 0.62 |  | 
5 | c1ccc2c(CC3=NCCN3)cccc2c1 [NAPHAZOLINE] | 1.83 | -0.52 | 0.95 |  | 
6 | Cc1csc(Cl)c1NC1=NCCN1 [TIAMENIDINE] | 1.2 | -0.17 | 0.69 |  | 
7 | Clc1cccc(Cl)c1N=C1NCCCN1 |  | -0.34 |  |  | 
8 | Clc1cccc(Cl)c1SC1=NCCN1 | 1.24 | 1.36 | 0.88 |  | 
9 | CCN1CCc2nc(N)oc2CC1 [AZEPEXOLE] | -0.41 | 0.05 | -0.14 |  | 
10 | Cc1cc(C(C)(C)C)cc(C)c1CC1=NCCN1 [XYLOMETAZOLINE] | 1.12 | 0.4 | 0.26 |  | 
11 | CC(Oc1c(Cl)cccc1Cl)C1=NCCN1 (stereo not given) [LOFEXIDINE] | 1.99 | 0.73 | 2.09 |  | 
12 | Clc1cccc(Cl)c1NC1=NCCCN1 | -0.79 |  |  |  | 
13 | Clc1cccc(Cl)c1C1=CN2CCN=C2S1 | 2.4 | 2.02 | 2.77 |  | 
14 | Clc1cccc(Cl)c1NC1=NCCN1 | 1.78 |  | 2.04 |  | 
15 | Clc1cc(Br)cc(Cl)c1N=C1NCCN1 | 1.22 | 2.31 | 0.84 |  | 
16 | C=CCN1CCc2nc(N)sc2CC1 [TALIPEXOLE] | 0.69 | 1.09 | 1.43 |  | 
17 | Clc1cccc(Cl)c1N=C1NCCN1 [CLONIDINE] |  | 0.85 |  |  | 
18 | CC[C@H]1CCC[C@@H](C)[C@@H]1NC1=NCCO1 |  | 1.39 |  | 2.11 | 2.32
19 | FC(F)(F)c1cc(Br)cc(Br)c1NC1=NCCN1 | -0.26 | 2.8 |  |  | 
20 | Brc1c(NC2=NCCN2)ccc2nccnc12 [BRIMONIDINE] | 1.56 | 0.31 | 1.55 |  | 
21 | c1cc2c(c(NC3=NCCN3)c1)CCCC2 [TRAMAZOLINE] | 1.8 | -0.62 | 0.55 |  | 
22 | Clc1cccc(Cl)c1CC1=NCCN1 | 1.17 | -0.53 | 0.68 |  | 
23 | Brc1cc(Br)c(N=C2NCCN2)c(Br)c1 | 0.65 | 2.51 |  |  | 
24 | Cc1cccc(C)c1/N=C1/NCCO1 |  | 1.28 |  | 1.51 | 1.96
